Results reported in ChEMBL document CHEMBL4049461, “Double-Winged 3-Hydroxypyrimidine-2,4-diones: Potent and Selective Inhibition against HIV-1 RNase H with Significant Antiviral Activity” (J Med Chem, 2017).

Legend:
[1] = Inhibition of recombinant full length HIV1 reverse transcriptase RNase H domain using RNA/DNA duplex substrate HTS1 assessed as reduction in internal cleavage of RNA strand by fluoresence assay; design: species or system Human immunodeficiency virus 1
Procedure, shortened: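 Full-length HIV RT incubated with fluorescein/Dabcyl-labelled 18-mer RNA/DNA duplex HTS-1, which reports non-specific internal RNA cleavage, across a compound concentration series. Dose-response data fitted by nonlinear regression to logistic curves. IC50 given as mean ± SD from at least two independent experiments.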

[2] = Inhibition of recombinant full length HIV1 reverse transcriptase polymerase domain assessed as decrease in extension of 18 nucleotide DNA primer annealed to 100 nucleotide DNA template after 30 mins; design: species or system Human immunodeficiency virus 1
Procedure, shortened: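 20 nM RT, 40 nM 18-nt primer annealed to 100-nt DNA template, and 10 μM dNTPs in 50 mM Tris pH 7.8, 50 mM NaCl, 1% DMSO, with increasing compound concentrations. Reactions started with 6 mM MgCl2, run 30 min at 37 °C, and stopped with 100 mM EDTA.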

[3] = Inhibition of HIV integrase strand transfer activity expressed in Escherichia coli BL21 (DE3) using 5' biotin ATGTGGAAAATCTCTAGCA primer annealed with ACTGCTAGAGATTTTCCACAT 3' Cy5 template preincubated for 10 mins followed by primer/template addition measured after 30 mins by fluorescence assay; design: species or system Human immunodeficiency virus
Procedure, shortened: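 Integrase preincubated 10 min at 25 °C with compound (final 0.13–100 μM, duplicate) in 10 mM HEPES pH 7.5, 10% glycerol, 10 mM MnCl2, 1 mM DTT, 1 μM enzyme. Biotin/Cy5 oligo duplex added; 30 min at 37 °C; EDTA quench.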

[4] = tested on: Human immunodeficiency virus 1; assay: Antiviral activity against HIV1 infected in CD4/CXCR4/CCR5 expressing human P4R5 cells assessed as inhibition of viral replication preincubated with cells for 24 hrs followed by viral infection measured after 48 hrs by beta-galactosidase reporter gene assay; assay type: functional; conditions: Human immunodeficiency virus 1, P4/R5
Procedure, shortened: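 P4R5 indicator cells (CD4, CXCR4, CCR5; HIV LTR-driven β-galactosidase reporter) seeded 4 × 10³/well in DMEM/10% FBS with puromycin (1 μg/mL). Cells lysed, MUG substrate added, fluorescence β-galactosidase readout.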

[5] = Cytotoxicity against human P4R5 cells by MTS assay; assay type: cell-based

| Compound | IC50 [1] [µM] | IC50 [2] [µM] | IC50 [3] [µM] | EC50 [4] [µM] | CC50 [5] [µM] |
| --- | --- | --- | --- | --- | --- |
| O=C(Nc1ccc(-c2ccccc2)cc1)c1c(NCc2ccccc2)[nH]c(=O)n(O)c1=O | 0.12 | > 10 | > 100 | 15 | 54 |
| Cc1ccc(NC(=O)c2c(NCc3ccccc3)[nH]c(=O)n(O)c2=O)cc1 | 0.019 | 10 | 34 | 7.2 | 53 |
| O=C(NCc1cccc(Cl)c1F)c1c(Nc2ccc(-c3ccccc3)cc2)[nH]c(=O)n(O)c1=O | 0.059 | > 10 | > 100 | – | – |
| O=C(Nc1ccc(F)cc1F)c1c(NCc2ccccc2)[nH]c(=O)n(O)c1=O | 0.079 | > 10 | 29 | > 20 | > 100 |
| O=C(Nc1ccc(-c2ccccc2)cc1)c1c(Nc2ccc(-c3ccccc3)cc2)[nH]c(=O)n(O)c1=O | 1 | 1.8 | > 100 | – | – |
| O=C(Nc1ccccc1)c1c(NCc2ccccc2)[nH]c(=O)n(O)c1=O | 0.027 | > 10 | > 100 | 6.9 | 52 |
| O=C(NCc1ccccc1)c1c(NCc2ccc(-c3ccccc3)cc2)[nH]c(=O)n(O)c1=O | 0.054 | > 10 | 1.6 | > 20 | – |
| COc1cc2ccccc2cc1/C=N/NC(=O)c1cc(O)c(O)c(O)c1 | 0.2 | 0.5 | – | – | – |
| O=C(NCc1cc(F)ccc1F)c1c(Nc2ccc(-c3ccccc3)cc2)[nH]c(=O)n(O)c1=O | 0.05 | 9.5 | > 100 | 3.7 | > 100 |
| O=C(Nc1cccc2ccccc12)c1c(Nc2ccccc2)[nH]c(=O)n(O)c1=O | 0.018 | 7.7 | 3.2 | 11.4 | 76.8 |
| O=C(NCc1ccc(F)cc1)c1c(Nc2ccc(-c3ccccc3)cc2)[nH]c(=O)n(O)c1=O | 0.047 | > 10 | > 100 | – | – |
| O=C(NCc1ccc(-c2ccccc2)cc1)c1c(NCc2ccc(-c3ccccc3)cc2)[nH]c(=O)n(O)c1=O | 0.11 | > 10 | > 100 | > 20 | > 100 |
| O=C(Nc1ccc(-c2ccccc2)cc1)c1c(NCc2ccc(-c3ccccc3)cc2)[nH]c(=O)n(O)c1=O | 0.14 | > 10 | > 100 | > 20 | – |
| O=C(NCc1ccccc1)c1c(Nc2ccccc2)[nH]c(=O)n(O)c1=O | 0.056 | > 10 | 0.23 | 0.6 | > 100 |
| O=C(Nc1ccc(C(F)(F)F)cc1)c1c(NCc2ccccc2)[nH]c(=O)n(O)c1=O | 0.041 | > 10 | > 100 | > 20 | > 100 |
| O=C(NCc1ccc(-c2ccccc2)cc1)c1c(NCc2ccccc2)[nH]c(=O)n(O)c1=O | 0.038 | > 10 | > 100 | > 20 | > 100 |

| Compound | IC50 [1] [µM] | IC50 [2] [µM] | IC50 [3] [µM] | EC50 [4] [µM] | CC50 [5] [µM] |
| --- | --- | --- | --- | --- | --- |
| O=C(NCc1ccccc1)c1c(Nc2ccc(-c3ccccc3)cc2)[nH]c(=O)n(O)c1=O | 0.11 | > 10 | 23 | – | – |
| O=C(Nc1ccc(F)cc1)c1c(Nc2ccccc2)[nH]c(=O)n(O)c1=O | 0.004 | > 10 | 3.1 | 6.1 | 58.4 |
| CCc1ccc(NC(=O)c2c(NCc3ccccc3)[nH]c(=O)n(O)c2=O)cc1 | 0.054 | 10 | > 100 | 8.5 | > 100 |
| O=C(NCc1ccccc1F)c1c(Nc2ccc(-c3ccccc3)cc2)[nH]c(=O)n(O)c1=O | 0.04 | > 10 | > 100 | – | – |
| O=C(Nc1ccc(F)cc1)c1c(NCc2ccccc2)[nH]c(=O)n(O)c1=O | 0.019 | 10 | 71 | > 20 | > 100 |
| O=C(NCc1cccc(F)c1)c1c(Nc2ccc(-c3ccccc3)cc2)[nH]c(=O)n(O)c1=O | 0.049 | > 10 | > 100 | 6.3 | > 100 |
| O=C(Nc1ccc(-c2ccc(F)cc2)cc1)c1c(Nc2ccc(-c3ccccc3)cc2)[nH]c(=O)n(O)c1=O | 0.97 | 1.6 | > 100 | – | – |
| O=C(NCc1ccccc1)c1c(NCc2ccccc2)[nH]c(=O)n(O)c1=O | 0.032 | > 10 | 0.14 | 1.4 | > 100 |
| O=C(NCc1ccc(F)cc1F)c1c(Nc2ccc(-c3ccccc3)cc2)[nH]c(=O)n(O)c1=O | 0.077 | 8.6 | > 100 | 1.5 | > 100 |
| O=C(Nc1ccc(C(F)(F)F)cc1)c1c(Nc2ccccc2)[nH]c(=O)n(O)c1=O | 0.038 | 8.1 | 9.5 | 3.5 | > 100 |
| O=C(Nc1ccccc1)c1c(Nc2ccccc2)[nH]c(=O)n(O)c1=O | 0.016 | > 10 | 1.5 | 6.6 | > 100 |
| O=C(Nc1ccccc1)c1c(NCc2ccc(-c3ccccc3)cc2)[nH]c(=O)n(O)c1=O | 0.047 | > 10 | > 100 | > 20 | – |
| COc1ccc(-c2ccc(NC(=O)c3c(Nc4ccc(-c5ccccc5)cc4)[nH]c(=O)n(O)c3=O)cc2)cc1 | 1.2 | 1.4 | > 100 | – | – |
| Cc1ccc(NC(=O)c2c(Nc3ccccc3)[nH]c(=O)n(O)c2=O)cc1 | 0.03 | > 10 | 2.6 | 4.5 | > 100 |
| O=C(Nc1cccc2ccccc12)c1c(NCc2ccccc2)[nH]c(=O)n(O)c1=O | 0.057 | > 10 | 21 | > 20 | > 100 |
